F508del corr: correctors of CFTR F508del function in bronchial epithelial cells. CFBE cells, YFP halide quenching; stimulated with forskolin plus potentiator P3; % fluorescence drop versus neutral controls. activity (quench increase), % at 7.58 µM. 350,000 tested, 0.36% active;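 active = mean added fluorescence quench of at least 8% versus neutral control, with both replicates also reaching 8%; inconclusive = only one of the mean or replicate conditions met; inactive = mean below 8% and not both replicates reaching 8%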;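 also: cells transiently co-express mutant CFTR-F508del with the halide-sensitive YFP; corrector assay measuring rescue of mutant channel to the surface after 24 h compound exposure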
rRNA inh HTS: inhibits bacterial ribosomal RNA function over humanized ribosomes; E. coli WT GFP vs humanized-ribosome RFP mutants, fluorescence, 24 h; active compounds read low; DMSO median 0, no signal -100; GFP signal change (wild-type ribosome), % (concentration not given with the values); 350,000 tested, 1.6% active; AID 720706;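 active = significant combined selectivity score with lowered wild-type GFP, culture density cut under 30%, mutant RFP and density less affected; inactive = any of these conditions unmet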
Cneo AK release: Cryptococcus neoformans lysis via adenylate kinase release. C. neoformans lysis, adenylate kinase release luminescence, 4 h; normalised: neutral wells 0, clomiphene wells 100. lysis activity, % at 15 µM. 360,000 tested, 0.2% active;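 active = mean lysis activity across replicates of at least 80%, whatever share of replicates individually reach that level; inactive = mean lysis activity below 80%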
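read-out = cell lysis signal | test system = log-phase Cryptococcus neoformans yeast cells | input = cells at 5 × 10^6 per mL | medium = fresh YPD growth medium | signal = luminescent adenylate kinase detection reagent | timing = 4 h at 37 °C static, read 1 h later | dosing = single dose | controls = Clomiphene as positive lysis control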
CaV13 FRET inh: Primary screen for inhibitors of IQ motif and Ca2+-dependent inactivation inhibitor domain binding in CACNA1D, Förster resonance energy transfer in living cells, …; 340,000 tested, 0.098% active; inhibition, % at 12.3 µM; HEK cells, CFP/YFP FRET ICDI-IQ, plate reader, 10 min; percent FRET-ratio fall versus neutral wells; AID 743397;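 active = mean replicate inhibition of at least 30% and at least 1% of replicates passing that level; inconclusive = only one of the two criteria is met; inactive = neither criterion is met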;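 also: 0% = median of the neutral control wells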
AID977621: growth inhibition of wild-type GFP E. coli, dose response, H69 mutant RFP, cherry-pick; shares compounds with rRNA inh HTS; E. coli wild-type GFP strain growth, fluorescence, 24 h; activity change, negative = inhibition at 50 µM; 1,900 tested, under 10 active;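 active = Wild-type ribosome reporter drop at least double the humanized mutant ribosome reporter drop, growth loss under a set limit; inconclusive = no clear call, values can overlap the other calls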;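 also: wild-type GFP and H69 mutant RFP strains grown together 50/50 in each well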
AID977628: growth of wild-type and h24-humanized E. coli strains – h24 mutant RFP vs wild-type GFP, cherry-pick, dose response | shares compounds with rRNA inh HTS | E. coli WT GFP strain growth, fluorescence, 24 h | activity change, negative = inhibition at 50 µM | 1,900 tested, under 10 active | AID 977628;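 active = compound lowering the normal-ribosome reporter at least twice as much as the humanized-ribosome reporter, growth loss under a set limit; inconclusive = no clear call, values can overlap the other calls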;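 also: wild-type GFP and h24 humanized RFP strains co-cultured 1 to 1 per well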
The depositor's hits bear a star; ? = inconclusive; · = no result shown. Hits are enriched below; roughly 1.7% of the tested compounds scored in any of these assays.

SMILES | F508del corr | rRNA inh HTS | Cneo AK release | CaV13 FRET inh | AID977621 | AID977628
C[C@H]1CCCCO[C@H](CN(C)Cc2ccccc2)[C@@H](C)CN([C@@H](C)CO)C(=O)c2cc(NS(=O)(=O)c3cccs3)ccc2O1 | 1 | -3 | 4 | · | · | ·
Cc1ccc(S(=O)(=O)N(C)C[C@@H]2Oc3c(NC(=O)c4cnccn4)cccc3C(=O)N([C@H](C)CO)C[C@@H]2C)cc1 | 3 | -4 | -1 | · | · | ·
COc1ccccc1-c1noc2ncnc(Nc3ccccc3C)c12 | 3 | -27* | -1 | -4 | -6.9 | -17
CC(C)(C)N(Cc1ccccc1)C(=O)COC(=O)c1ccc(Br)o1 | -2 | -32 | -3 | -2 | · | ·
COc1ccc(C(=O)NCCC2=CCCCC2)cc1[N+](=O)[O-] | 2 | -22* | -11 | -3 | -13 | -10
Cc1cc(C)nc(N/N=C/C2=C(N3CCOCC3)C(=C\c3ccc(Cl)cc3)/CC2)n1 | · | · | · | -6 | · | ·
Cc1ccc(C2NC(c3ccc(C)cc3)C(C)C(=O)C2C)cc1 (stereo not drawn) | 2 | -27* | · | 1 | -11 | -5.2
CSc1nc(SCCN(C)C)c2c3c(sc2n1)COC(C)(C)C3 | 1 | -23* | · | -5 | · | 2.5
COCc1cn(CC[C@H]2CC[C@H](NC(=O)Nc3ccc(F)cc3)[C@H](CO)O2)nn1 | 2 | 2 | 15 | · | · | ·
CN(C)CC(=O)N1C[C@@H]2N[C@H](C1)C2c1ccc(-c2ccccc2F)cc1 (stereo partly drawn) | -5 | -3 | · | · | · | ·
CCc1nnc(NS(=O)(=O)c2ccc(NC(=O)c3cccc(Cl)c3)cc2)s1 | 0 | -17* | · | 8 | ? | ?
O=C(COc1ccccc1)NC(=S)N1CCc2ccccc21 | · | · | · | -2 | · | ·
COCC(=O)Nc1ccc2c(c1)C(=O)N(C)[C@H]1CC[C@H](CC(=O)NCCc3ccncc3)O[C@@H]1CO2 | · | 9 | · | · | · | ·
CC=Cc1ccc2n(c1=O)C[C@@H]1[C@@H](CO)[C@H](C(=O)NCCOC)[C@H]2N1Cc1ccccc1OC (mixture of isomers) | -3 | 3 | · | · | · | ·
CCN(CC)CCN(C(=O)c1ccc2c(c1)CCCC2)c1nc2ccc(F)cc2s1 | 1 | -23* | · | -5 | -13 | ·
COc1ccc(-c2cc(C(=O)NN)[nH]n2)cc1 | · | -3 | · | -5 | · | ·
N=c1c2c(-c3ccccc3)c(-c3ccccc3)n(Cc3ccco3)c2ncn1CCCO | 0 | -52* | 1 | -4 | · | ·
CCC(=O)NC(=S)Nc1ccc(NC(=O)c2cccc([N+](=O)[O-])c2C)cc1 | · | · | · | -5 | · | ·
C[C@@H]1CCCCO[C@@H](CN(C)C(=O)c2ccccc2)[C@H](C)CN([C@@H](C)CO)C(=O)c2cc(NC(=O)Cc3ccccc3)ccc2O1 | 0 | -25* | 0 | · | · | ?
O=C(N[C@H]1CC[C@@H](CCNS(=O)(=O)c2cccc(Cl)c2)O[C@H]1CO)c1ccccc1 | -2 | -6 | -2 | · | · | ·
C[C@H]1CN([C@@H](C)CO)C(=O)c2c(c3ccccc3n2C)-c2ccccc2CO[C@@H]1CN(C)Cc1ccncc1 | 0 | -29* | 0 | · | · | 1.5
O=C(CCCOc1ccccc1)NCCc1nc2ccccc2[nH]1 | 3 | -19* | -1 | -4 | · | 6.4
CO[C@@H]1CN(C)C(=O)c2ccc(NC(=O)c3ccccn3)cc2OC[C@@H](C)N(Cc2ccccn2)C[C@H]1C | -2 | · | -1 | · | · | ·
O=S(=O)(Nc1ccccc1N1CCOCC1)c1cccs1 | 0 | 4 | -1 | -2 | · | ·

Compound activity from PubChem.
